What was measured:
[1] = system: L1210; assay: Cellular concentration expressed in L1210 cells; assay type: functional, Mus musculus
[2] = system: L1210; assay: Effect on spermine (SPM) levels after 48 hr treatment at 50 uM in L1210 cells; assay type: functional, Mus musculus
[3] = system: L1210; assay: Effect on Putrescine (PUT) levels after 48 h treatment at 50 uM in L1210 cells; assay type: functional, Mus musculus
[4] = system: L1210; assay: Effect on spermidine (SPD) levels after 48 hr treatment at 50 uM in L1210 cells; assay type: functional, Mus musculus
[5] = system: L1210; assay: Inhibitory activity against L1210 cell growth for 48 hr; assay type: functional, cell-based; conditions: Mus musculus, L1210, 48 h
In short: (§1)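 Murine leukemia L1210 cells grown with nine extracellular drug concentrations (0, 0.03, 0.1, 0.3, 1.0, 3, 10, 30, 100 µM); IC50 estimated from growth curves at 48 or 96 h; mean of at least two experiments.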

[6] = system: L1210; assay: Inhibitory activity against L1210 cell growth for 96h; assay type: functional, cell-based; conditions: Mus musculus, L1210, 96 h; in short: as §1
[7] = system: L1210; assay: Ability to inhibit [3H]SPD transport by L1210 cells; assay type: functional, cell-based, Mus musculus
In short: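 Ki from analogue inhibition of [3H]spermidine transport into murine leukemia L1210 cells, analysed as substrate-competitive inhibition; mean of at least two or three experiments.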

[8] = molecular target: T1, Ornithine decarboxylase (Mus musculus) (UniProt P00860); assay: Effect on Ornithine Decarboxylase (ODC) activity in L1210 cells at 1 uM for 4 hr; assay type: functional, cell-based
T1 sequence (whole entry): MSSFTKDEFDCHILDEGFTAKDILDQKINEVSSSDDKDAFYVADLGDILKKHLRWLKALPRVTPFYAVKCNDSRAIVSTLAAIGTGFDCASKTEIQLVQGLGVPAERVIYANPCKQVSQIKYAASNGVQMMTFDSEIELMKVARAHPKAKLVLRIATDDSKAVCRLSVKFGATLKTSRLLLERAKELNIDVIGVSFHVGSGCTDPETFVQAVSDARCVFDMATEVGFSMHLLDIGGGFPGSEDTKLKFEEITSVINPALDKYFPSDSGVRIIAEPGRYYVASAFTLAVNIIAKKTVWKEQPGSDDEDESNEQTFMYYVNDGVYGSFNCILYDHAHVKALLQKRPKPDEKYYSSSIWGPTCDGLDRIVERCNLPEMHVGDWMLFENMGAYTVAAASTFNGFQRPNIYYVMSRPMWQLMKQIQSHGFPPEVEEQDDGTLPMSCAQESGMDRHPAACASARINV

[9] = molecular target: Spermidine/spermine N(1)-acetyltransferase (SAT) (Mus musculus) (UniProt Q6P8J2+P48026); assay: Effect on Spermidine/spermine N1-acetyl transferase (SSAT) activity in L1210 cells at 10 uM for 48h; assay type: functional, cell-based
Spermidine/spermine N(1)-acetyltransferase (SAT) (Mus musculus), sequence (P48026 whole entry, looked up): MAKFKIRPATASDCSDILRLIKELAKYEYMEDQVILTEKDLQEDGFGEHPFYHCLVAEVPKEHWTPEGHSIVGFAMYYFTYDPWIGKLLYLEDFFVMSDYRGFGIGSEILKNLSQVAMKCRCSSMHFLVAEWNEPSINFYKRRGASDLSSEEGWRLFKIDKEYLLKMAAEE
Spermidine/spermine N(1)-acetyltransferase (SAT) (Mus musculus), sequence (Q6P8J2 whole entry, looked up): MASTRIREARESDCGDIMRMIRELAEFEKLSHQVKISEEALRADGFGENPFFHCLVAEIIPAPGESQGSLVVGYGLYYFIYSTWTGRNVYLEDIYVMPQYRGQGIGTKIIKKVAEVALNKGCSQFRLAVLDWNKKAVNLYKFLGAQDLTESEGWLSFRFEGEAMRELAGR

[10] = Effect on S-Adenosyl-methionine decarboxylase (AdoMetDC) activity in L1210 cells at 1 uM for 6 hr
[11] = system: L1210; assay: Effect on spermine (SPM) levels after 48 h treatment at 150 uM in L1210 cells; assay type: functional, Mus musculus
[12] = system: L1210; assay: Effect on Putrescine (PUT) levels after 48 hr treatment at 150 uM in L1210 cells; assay type: functional, Mus musculus
[13] = system: L1210; assay: Effect on spermidine (SPD) levels after 48 hr treatment at 150 uM in L1210 cells; assay type: functional, Mus musculus
[14] = system: L1210; assay: Effect on Putrescine (PUT) levels after 48 hr treatment at 500 uM in L1210 cells; assay type: functional, Mus musculus
[15] = system: L1210; assay: Effect on spermidine (SPD) levels after 48 hr treatment at 500 uM in L1210 cells; assay type: functional, Mus musculus
[16] = system: L1210; assay: Effect on spermine (SPM) levels after 48 hr treatment at 500 uM in L1210 cells; assay type: functional, Mus musculus

IC50 [5] [µM]	IC50 [6] [µM]	Activity [8] [%]	Activity [9] [%]	Structure (SMILES)	Cellular concentration [1] [nmol/10^6 cells]	Activity [2]	Activity [3]	Activity [4]	Ki [7] [µM]	Activity [10] [%]	Activity [11]	Activity [12]	Activity [13]	Activity [14]	Activity [15]	Activity [16]
8	0.4	16	667	CCNCCCNCCC(N)CNCCCNCC (stereo not drawn)	3.1	32	26	7	33.7	58	–	–	–	–	–	–
–	–	–	–	CCNCCCNCCCCNCCCNCC [BIS(ETHYL)SPERMINE]	1.78	–	–	–	–	28	22	0	0	–	–	–
–	> 100	100	97	FC(F)(F)CNCCCNCCCCNCCCNCC(F)(F)F	< 0.02	–	–	–	–	100	–	–	–	87	94	116
